Test results as given in ChEMBL document CHEMBL1124984, “Benzophenone dicarboxylic acid antagonists of leukotriene B4. 2. Structure-activity relationships of the lipophilic side chain” (J Med Chem, 1990).

What follows are molecules tested against T1, Leukotriene B4 receptor 1 (Homo sapiens, UniProt Q15722) (assay: Inhibition of binding of B4 (LTB4) to Leukotriene B4 receptor on intact human neutrophils at a concentration of 10e -8M.).
Outline: (§1)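 Neutrophil suspensions (≥90% neutrophils, ≥90% viable) at 2 × 10^7 cells/mL in Hanks' balanced salt solution with 0.1% ovalbumin. Cells were incubated 10 min at 4 °C with compound in DMSO and [3H]LTB4 added as a 2.65 nM solution. Cells were spun 2 min through dibutyl/dinonyl phthalate (7:2) and the pellet counted by scintillation. Nonspecific binding was measured with >2000-fold excess unlabeled ligand. Results are % inhibition of specific binding, mean of ≥3 replicates.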

T1 sequence (Q15722 whole entry): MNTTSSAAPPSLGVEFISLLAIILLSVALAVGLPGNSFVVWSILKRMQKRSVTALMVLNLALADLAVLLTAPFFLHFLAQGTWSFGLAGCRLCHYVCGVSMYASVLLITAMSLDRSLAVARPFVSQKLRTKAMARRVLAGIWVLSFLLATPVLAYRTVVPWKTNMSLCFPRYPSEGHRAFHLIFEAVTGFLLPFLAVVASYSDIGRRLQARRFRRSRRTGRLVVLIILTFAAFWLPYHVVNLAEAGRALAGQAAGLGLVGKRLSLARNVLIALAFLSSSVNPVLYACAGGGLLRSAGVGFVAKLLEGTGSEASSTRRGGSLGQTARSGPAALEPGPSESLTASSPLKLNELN

inhibition [%]	SMILES
0	CCCCCCCCOc1ccc(C(=O)c2cccc(C(=O)O)c2)cc1CCC(=O)O
0	CCOc1ccc(C(=O)c2cccc(C(=O)O)c2)cc1CCC(=O)O
0	CCCCCCOc1ccc(C(=O)c2cccc(C(=O)O)c2)cc1CCC(=O)O
0	CCCCCCCCCCCCCCOc1ccc(C(=O)c2cccc(C(=O)O)c2)cc1CCC(=O)O
14	O=C(O)CCc1cc(C(=O)c2cccc(C(=O)O)c2)ccc1OCCCCCCc1ccccc1

These molecules were tested against T2, Leukotriene B4 receptor (Homo sapiens) (UniProt Q9NPC1+Q15722) (assay: Antagonistic activity against Leukotriene B4 receptor by using [3H]- LTB4 as a radioligand at a concentration of 10e-6 M).
Format: functional
Outline: as §1

T2 sequence (Q15722 whole entry, looked up): as the sequence (Q15722 whole entry) above
T2 sequence (Q9NPC1 whole entry, looked up): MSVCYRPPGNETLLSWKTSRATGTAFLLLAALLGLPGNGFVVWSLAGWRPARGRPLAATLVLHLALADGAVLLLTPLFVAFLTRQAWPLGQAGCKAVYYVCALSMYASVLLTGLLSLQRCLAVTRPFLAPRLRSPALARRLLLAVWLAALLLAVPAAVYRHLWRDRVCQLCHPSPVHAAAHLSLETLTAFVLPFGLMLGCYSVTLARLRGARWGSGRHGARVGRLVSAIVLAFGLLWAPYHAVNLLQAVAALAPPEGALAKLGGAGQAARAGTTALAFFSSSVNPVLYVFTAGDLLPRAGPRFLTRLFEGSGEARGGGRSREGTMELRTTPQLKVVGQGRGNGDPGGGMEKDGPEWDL

inhibition [%]	SMILES
29	O=C(O)CCc1cc(C(=O)c2cccc(C(=O)O)c2)ccc1OCCCCSc1ccccc1
4	O=C(O)CCc1cc(C(=O)c2cccc(C(=O)O)c2)ccc1OCCCCS(=O)(=O)c1ccccc1
10	CCCCCCOc1ccc(C(=O)c2cccc(C(=O)O)c2)cc1CCC(=O)O
21	O=C(O)CCc1cc(C(=O)c2cccc(C(=O)O)c2)ccc1OCCCCc1ccccc1
19	O=C(O)CCc1cc(C(=O)c2cccc(C(=O)O)c2)ccc1OCCCc1ccccc1
3	O=C(O)CCc1cc(C(=O)c2cccc(C(=O)O)c2)ccc1OCc1ccccc1
60	CCCCCCCCCCOc1ccc(C(=O)c2cccc(C(=O)O)c2)cc1CCC(=O)O
79	CSc1ccc(/C=C/CCCCOc2ccc(C(=O)c3cccc(C(=O)O)c3)cc2CCC(=O)O)cc1

Continued, molecule first:

SMILES	inhibition [%]
COc1cccc(CCCCCCOc2ccc(C(=O)c3cccc(C(=O)O)c3)cc2CCC(=O)O)c1	89
CCCCCCCCOc1ccc(C(=O)c2cccc(C(=O)O)c2)cc1CCC(=O)O	35
CCOc1ccc(C(=O)c2cccc(C(=O)O)c2)cc1CCC(=O)O	0
O=C(O)CCc1cc(C(=O)c2cccc(C(=O)O)c2)ccc1OCCCC[S+]([O-])c1ccccc1 (stereo not drawn)	0
O=C(O)CCc1cc(C(=O)c2cccc(C(=O)O)c2)ccc1OCCc1ccccc1	3
COc1ccc(C(=O)c2cccc(C(=O)O)c2)cc1CCC(=O)O	7
CCCCCCCCCCCCCCOc1ccc(C(=O)c2cccc(C(=O)O)c2)cc1CCC(=O)O	29
O=C(O)CCc1cc(C(=O)c2cccc(C(=O)O)c2)ccc1OCCCCCCc1ccccc1	85
O=C(O)CCc1cc(C(=O)c2cccc(C(=O)O)c2)ccc1OCCCCOc1ccccc1	16

The molecules below were run against T1, Leukotriene B4 receptor 1 (assay: Inhibition of binding of B4 (LTB4) to its Leukotriene B4 receptor on intact human neutrophils at a concentration of 10e -7M.).
Outline: as §1

inhibition [%]	SMILES
0	CCCCCCOc1ccc(C(=O)c2cccc(C(=O)O)c2)cc1CCC(=O)O
7	CCCCCCCCCCOc1ccc(C(=O)c2cccc(C(=O)O)c2)cc1CCC(=O)O

Further lines, the molecule ahead of its results:

SMILES	inhibition [%]
CCCCCCCCOc1ccc(C(=O)c2cccc(C(=O)O)c2)cc1CCC(=O)O	0
CCOc1ccc(C(=O)c2cccc(C(=O)O)c2)cc1CCC(=O)O	0
CCCCCCCCCCCCCCOc1ccc(C(=O)c2cccc(C(=O)O)c2)cc1CCC(=O)O	0
O=C(O)CCc1cc(C(=O)c2cccc(C(=O)O)c2)ccc1OCCCCCCc1ccccc1	36

What follows are molecules tested against T2, Leukotriene B4 receptor (Homo sapiens) (assay: Antagonistic activity against Leukotriene B4 receptor by using [3H]- LTB4 as a radioligand at a concentration of 10e-5 M).
Format: functional
Outline: as §1

inhibition [%]	SMILES
89	O=C(O)CCc1cc(C(=O)c2cccc(C(=O)O)c2)ccc1OCCCCSc1ccccc1
18	O=C(O)CCc1cc(C(=O)c2cccc(C(=O)O)c2)ccc1OCCCCS(=O)(=O)c1ccccc1
56	CCCCCCOc1ccc(C(=O)c2cccc(C(=O)O)c2)cc1CCC(=O)O
78	O=C(O)CCc1cc(C(=O)c2cccc(C(=O)O)c2)ccc1OCCCCc1ccccc1
60	O=C(O)CCc1cc(C(=O)c2cccc(C(=O)O)c2)ccc1OCCCc1ccccc1
31	O=C(O)CCc1cc(C(=O)c2cccc(C(=O)O)c2)ccc1OCc1ccccc1
72	O=C(O)CCc1cc(C(=O)c2cccc(C(=O)O)c2)ccc1OCCCCc1cccs1
95	CCCCCCCCCCOc1ccc(C(=O)c2cccc(C(=O)O)c2)cc1CCC(=O)O
100	CSc1ccc(/C=C/CCCCOc2ccc(C(=O)c3cccc(C(=O)O)c3)cc2CCC(=O)O)cc1

The remaining lines, values behind:

SMILES	inhibition [%]
COc1cccc(CCCCCCOc2ccc(C(=O)c3cccc(C(=O)O)c3)cc2CCC(=O)O)c1	95
CCCCCCCCOc1ccc(C(=O)c2cccc(C(=O)O)c2)cc1CCC(=O)O	87
CCOc1ccc(C(=O)c2cccc(C(=O)O)c2)cc1CCC(=O)O	0
O=C(O)CCc1cc(C(=O)c2cccc(C(=O)O)c2)ccc1OCCCC[S+]([O-])c1ccccc1 (stereo not drawn)	22
O=C(O)CCc1cc(C(=O)c2cccc(C(=O)O)c2)ccc1OCCc1ccccc1	37
COc1ccc(C(=O)c2cccc(C(=O)O)c2)cc1CCC(=O)O	0
CCCCCCCCCCCCCCOc1ccc(C(=O)c2cccc(C(=O)O)c2)cc1CCC(=O)O	73
O=C(O)CCc1cc(C(=O)c2cccc(C(=O)O)c2)ccc1OCCCCCCc1ccccc1	100
O=C(O)CCc1cc(C(=O)c2cccc(C(=O)O)c2)ccc1OCCCCOc1ccccc1	67

What follows are molecules tested against T2, Leukotriene B4 receptor (Homo sapiens) (assay: Antagonistic activity against Leukotriene B4 receptor by using [3H]- LTB4 as a radioligand at a concentration of 10e-7 M).
Format: functional
Outline: as §1

inhibition [%]	SMILES
46	COc1cccc(CCCCCCOc2ccc(C(=O)c3cccc(C(=O)O)c3)cc2CCC(=O)O)c1
18	CSc1ccc(/C=C/CCCCOc2ccc(C(=O)c3cccc(C(=O)O)c3)cc2CCC(=O)O)cc1
